Hits are enriched below; roughly 2.9% of the tested compounds scored in any of these assays.
S100A4 MyoIIA – blocks human S100A4 binding to myosin IIA peptide; P26447; S100A4/TAMRA-MyoIIA peptide fluorescence polarization; inhibition, % at 10.7 µM; 0.14% of 360,000 active; AID 652163;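 active = mean inhibition of at least 70% across replicates, with every replicate also reaching that level; inconclusive = mean inhibition reaches 70% but some replicates fall short; inactive = mean inhibition below 70%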
Target sequence (P26447 whole entry, looked up): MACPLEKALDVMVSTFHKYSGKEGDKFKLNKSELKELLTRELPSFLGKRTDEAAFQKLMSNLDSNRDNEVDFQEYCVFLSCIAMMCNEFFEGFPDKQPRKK
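Assay system: human S100A4 monomer with TAMRA-labelled myosin IIA peptide / Buffer or medium: Calcium-containing HEPES buffer, pH 7.2 / Reagent: TAMRA-labelled myosin IIA heavy-chain peptide probe, 5 nM / Compound: one dose per compound / Timing: polarization read 5 min after assay mix addition, stable 5–60 min / Benchmarks: neutral control DMSO, positive control TFP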
ERAP1 inh – ERAP1 (human) enzyme inhibition; Q9NZ08; recombinant ERAP1, Leu-AMC fluorescence, 60 min; inhibition, % at 10.7 µM; 0.15% of 340,000 active; AID 652197;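 active = mean replicate inhibition of at least 30%, or all replicates individually reaching that 30% level; inactive = mean below 30% and not every replicate reaching it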;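 also: 0% = neutral control wells and 100% = L-leucinethiol positive control wells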
CAL PDZ FP-1 – CAL PDZ (human) peptide binding inhibition | Q9HD26 | purified CAL PDZ, TMR-peptide fluorescence polarization, 1 h | inhibition, % at 24.9 µM | 0.92% of 300,000 active;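 active = mean inhibition of at least 30% with at least half of replicates also reaching 30%; inconclusive = no clear call, values can overlap the other calls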;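 also: 0% = DMSO neutral control and 100% = excess unlabeled competitor peptide PRC23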
SIRT5 inh – blocks human SIRT5 desuccinylation of peptide. inhibition, % at 15 µM. 1.1% of 330,000 active. Q9NXA8. Purified SirT5, succinyl-peptide AMC, trypsin-coupled fluorescence; in the data active = inhibition above about 15%; inconclusive = no clear call, values can overlap the other calls
Target sequence (Q9NXA8 whole entry, looked up): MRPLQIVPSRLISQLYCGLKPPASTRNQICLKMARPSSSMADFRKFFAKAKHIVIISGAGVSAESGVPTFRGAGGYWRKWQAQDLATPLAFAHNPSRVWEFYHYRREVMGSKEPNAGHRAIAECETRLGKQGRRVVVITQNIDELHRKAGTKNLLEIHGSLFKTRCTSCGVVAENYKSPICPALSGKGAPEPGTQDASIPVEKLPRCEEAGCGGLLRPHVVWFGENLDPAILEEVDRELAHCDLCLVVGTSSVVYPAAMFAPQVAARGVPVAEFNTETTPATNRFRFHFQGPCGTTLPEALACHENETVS
DENV2 CPE rescue – DENV2-induced cell death inhibition; CPE inhibition, % at 9.99 µM; DENV2-infected cells, cytopathic effect rescue, plate reader; 1.7% of 350,000 active; in the data active = CPE inhibition above about 20%, passing the limit was not always enough; inconclusive = no clear call, values can overlap the other calls; tested in BHK-21 cells;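 also: 0% = median of neutral control wells and 100% = median of positive control wells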
CAL PDZ FP-2 – human CAL PDZ-peptide interaction inhibition | purified CAL PDZ, TMR-peptide fluorescence polarization, 1 h | inhibition, % at 20 µM | 0.02% of 330,000 active;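 active = highest replicate inhibition of at least 40%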;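 also: plate controls were DMSO neutral control wells for no effect and unlabeled competitor peptide control wells for full effect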
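material = purified tagged CAL PDZ domain construct (CerCALP) | buffer or medium = sodium phosphate/NaCl buffer pH 7.4 with TCEP, IgG, Thesit | reagent = TMR-labelled reporter peptide T*-PRC34 bound in PDZ groove | incubation = 1 h room-temperature incubation prior to read | measured by = fluorescence polarization (mP) | evaluation = percent inhibition from loss of millipolarization | control set = unlabelled peptide and DMSO controls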
Active calls of the source: *; ? = inconclusive; / = no result shown; + = active, no number; ! = not confirmed by another sample.

SMILES	S100A4 MyoIIA	ERAP1 inh	CAL PDZ FP-1	SIRT5 inh	DENV2 CPE rescue	CAL PDZ FP-2
CC=Cc1ccc2n(c1=O)C[C@H]1[C@H](CO)[C@@H](C(=O)N3CCCCC3)N(C(=O)CC)[C@@H]21 (mixture of isomers)	29	1	/	-1	-5	/
Cc1c2c(n3c(nc4ccccc43)c1C#N)N(CCN(C)C)CC2	-5	31*	2	-42	-7	0
Cc1ccc(NCC(=O)N/N=C/c2cccc(Br)c2)cc1	-7	-2	/	16*	31*	0
C[C@H]1CN([C@@H](C)CO)C(=O)c2cc(NC(=O)Cn3cnnn3)ccc2O[C@@H]1CN(C)Cc1ccc2c(c1)OCO2	4	2	/	3	0	/
CCC(=O)Nc1ccc2c(c1)C(=O)N(C)C[C@H](OC)[C@@H](C)CN(C(C)=O)[C@@H](C)CO2	-3	2	/	-3	54*	/
C[C@H]1CCCCO[C@H](CN(C)Cc2ccccc2)[C@@H](C)CN([C@@H](C)CO)C(=O)c2cc(NS(=O)(=O)c3cccs3)ccc2O1	4	3	/	-1	4	/
C[C@H]1CN([C@@H](C)CO)C(=O)Cc2cc(N(C)C)ccc2O[C@@H]1CN(C)Cc1ccncc1	-7	6	/	4	-4	/
Cc1ccc(S(=O)(=O)Nc2ccc3c(c2)C(=O)N([C@@H](C)CO)C[C@H](C)[C@@H](CN(C)S(=O)(=O)c2ccccc2)OCCCC[C@H](C)O3)cc1	-7	2	/	12	20	/
Cc1ccc(C)c(SCC(=O)N(C)C2CCS(=O)(=O)C2)c1 (centres undefined)	12	3	-3	0	-10	1
CC1(C)COC(c2ccc(F)c([N+](=O)[O-])c2)=N1	-2	4	-1	-4	34*	-1
O=C(Nc1ccccc1)N1C[C@@H]2[C@H](c3ccccc31)[C@@H](CO)N2Cc1ccccc1	-4	-1	/	1	45*	/
CN1C(=O)c2cc(NC(=O)Cc3cccs3)ccc2OC[C@@H]2O[C@H](CC(=O)NCC3CCCCC3)CC[C@H]21	-4	-1	/	10	132*	/
CC=Cc1ccc2n(c1=O)C[C@@H]1[C@@H](CO)[C@H](C(=O)N[C@H](C)c3ccccc3)[C@H]2N1Cc1cncnc1 (mixture of isomers)	3	-2	/	-9	1	/
O=C(Nc1nc(-c2ccc([N+](=O)[O-])cc2)cs1)C1=COCCO1	3	-1	/	3	42*	/
CCCC(=O)Nc1ccc(NC(=O)Cc2ccccc2)cn1	/	/	0	/	/	-2
CN1C(=O)/C(=C/c2ccc(OC(=O)c3ccco3)cc2)SC1=S	3	-2	+	-2	1	0
C[C@@H]1CN([C@H](C)CO)C(=O)c2cc(NC(=O)Nc3cccc4ccccc34)ccc2O[C@@H](C)CCCCO[C@H]1CN(C)Cc1ccc2c(c1)OCO2	/	/	/	/	-23	/
COc1ccc(CN2CCC(Oc3ccc(C(=O)N4CCCC4)cc3)CC2)c(F)c1	3	4	128*	4	2	0
CO[C@H]1CN(C)C(=O)c2cc(NC(C)=O)ccc2OC[C@H](C)N(C(=O)C2CCOCC2)C[C@H]1C	-15	1	/	/	-6	/
C[C@H](CO)N1C[C@H](C)[C@@H](CN(C)Cc2ccc3c(c2)OCO3)Oc2c(NC(=O)C3CCCCC3)cccc2C1=O	16	-1	-4	2	122*!	-2
O=C(C[C@@H]1CC[C@H]2[C@@H](COC[C@H](O)CN2C(=O)c2ccccc2F)O1)NCc1ccccc1	-1	-1	/	-2	86*	/
COc1cc(/C=N/NC(=O)CSc2ccccn2)ccc1O	0	1	44*	2	1	-1
C[C@H](CO)N1C[C@H](C)[C@H](CN(C)Cc2ccc(C(=O)O)cc2)Oc2ccc(NC(=O)Cc3ccccc3)cc2C1=O	-2	1	/	-3	-3	/
C[C@@H]1CN([C@H](C)CO)C(=O)c2cc(NC(=O)Cn3cnnn3)ccc2O[C@H]1CN(C)Cc1ccc2c(c1)OCO2	-1	2	/	3	21*	/
COCCNC(=O)C[C@H]1C[C@@H]2c3cc(NC(=O)Nc4ccccc4F)ccc3O[C@@H]2[C@@H](CO)O1	/	/	/	/	10	/
SMILES	S100A4 MyoIIA	ERAP1 inh	CAL PDZ FP-1	SIRT5 inh	DENV2 CPE rescue	CAL PDZ FP-2
C[C@@H]1CCCCO[C@@H](CN(C)S(=O)(=O)c2ccc(Cl)cc2)[C@@H](C)CN([C@@H](C)CO)C(=O)c2cc(NS(C)(=O)=O)ccc2O1	2	0	/	-2	2	/
CCNC(=O)Nc1ccc2c(c1)C(=O)N(C)[C@H]1CC[C@@H](CC(=O)NC3CCCCC3)O[C@@H]1CO2	3	-1	/	-2	27*	/
Cc1noc(C)c1NC(=O)N(C)C[C@@H]1OCCCC[C@H](C)Oc2ccc(N(C)C)cc2C(=O)N([C@H](C)CO)C[C@@H]1C	3	0	/	1	19	/
C[C@H]1CN([C@@H](C)CO)C(=O)Cc2cc(NS(=O)(=O)c3cccs3)ccc2O[C@H]1CN(C)Cc1ccc(C(=O)Nc2ccccc2N)cc1	6	1	/	2	2	/
COC(=O)C(CC(=O)c1ccc(C)cc1)n1nc(C)cc1C (centres undefined)	0	-4	129*	1	-1	0
Cc1ccc(C2=C(O)C(=O)C(c3ccc(C)cc3)=C(O)C2=O)cc1	-1	1	1	-1	56*	1
C[C@H](CO)N1C[C@H](C)[C@@H](CN(C)Cc2ccc(-c3ccccc3)cc2)Oc2ccc(NS(=O)(=O)c3ccccc3)cc2CC1=O	-2	-2	/	18*	-26	/
CC(C)(C)c1ccc(C(=O)N/N=C/c2ccccn2)cc1	-6	-6	-5	-6	-3	-1
C[C@H](CO)N1C[C@H](C)[C@@H](CN(C)C(=O)Nc2ccc3c(c2)OCO3)Oc2ccc(NC(=O)Nc3ccc4c(c3)OCO4)cc2CC1=O	-3	0	/	-2	14	/
C[C@H](CO)N1C[C@H](C)[C@@H](CN(C)C(=O)NC2CCCCC2)OCc2ccccc2-c2ccccc2C1=O	-1	-1	/	-4	2	/
C[C@@H]1CN([C@H](C)CO)C(=O)c2cc(NS(=O)(=O)c3ccccc3)ccc2O[C@H]1CN(C)Cc1ccc(-c2ccccc2)cc1	-2	-3	/	16*	?	/
CN(C)CC(=O)Nc1ccc2c(c1)[C@H]1C[C@@H](CC(=O)NCCc3ccccc3)O[C@H](CO)[C@H]1O2	6	1	/	-1	0	/
